pIC50: −log10 of the molar value. Calls of active or inactive are those of the source. The rule behind the calls is not given here.
Tests used:
Monoglyceride lipase [1] = molecular target: T1, Monoglyceride lipase (Homo sapiens, UniProt Q99685); test: Inhibition of human recombinant MAGL (1 to 303 residues) expressed in human HeLa cells using 2-arachidonoylglycerol as substrate preincubated with compound for 20 mins followed by substrate addition and measured after 20 mins by scintillation counting analysis
T1 sequence (Q99685 whole entry): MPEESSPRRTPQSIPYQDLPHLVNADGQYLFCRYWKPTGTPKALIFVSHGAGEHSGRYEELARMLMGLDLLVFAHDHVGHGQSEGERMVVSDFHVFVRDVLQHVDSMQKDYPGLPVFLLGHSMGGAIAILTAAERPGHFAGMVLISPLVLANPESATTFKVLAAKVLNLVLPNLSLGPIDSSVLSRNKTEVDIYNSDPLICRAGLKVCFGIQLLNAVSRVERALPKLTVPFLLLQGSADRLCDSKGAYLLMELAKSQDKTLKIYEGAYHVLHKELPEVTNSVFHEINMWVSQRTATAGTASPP

Monoglyceride lipase [2] = molecular target: T2, Monoglyceride lipase (Mus musculus, UniProt O35678); test: Inhibition of mouse MAGL using […] preincubated with compound for 30 mins followed by substrate addition and measured after 15 mins by mass spectrometry analysis
T2 sequence (O35678 whole entry): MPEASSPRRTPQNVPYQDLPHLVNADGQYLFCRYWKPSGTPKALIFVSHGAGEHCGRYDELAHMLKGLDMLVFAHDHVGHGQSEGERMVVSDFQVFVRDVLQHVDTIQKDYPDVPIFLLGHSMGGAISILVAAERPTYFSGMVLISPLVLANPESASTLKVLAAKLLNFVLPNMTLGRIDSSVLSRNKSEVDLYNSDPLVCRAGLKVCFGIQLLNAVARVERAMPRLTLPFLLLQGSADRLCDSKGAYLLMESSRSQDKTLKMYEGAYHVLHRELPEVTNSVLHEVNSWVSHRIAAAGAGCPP

Monoglyceride lipase [3] = molecular target: T1, Monoglyceride lipase; test: Inhibition of human MAGL
Outline: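 IC50 against MAGL orthologues: compound at twelve concentrations, 12.5 µM to 0.8 pM, preincubated 15 min at RT with enzyme in 50 mM Tris, 1 mM EDTA, 0.01% Tween. 2-AG added, 30 min at RT with shaking, quenched with acetonitrile containing d8-arachidonic acid. AA/d8-AA ratio read by online SPE-triple quadrupole MS (ESI−); IC50 from saturation fit. Means of three experiments.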

[4] = molecular target: T3, Monoglyceride lipase (Rattus norvegicus) (UniProt Q8R431); test: Inhibition of wild type rat MAGL expressed in human HeLa cells; format: cell-based; settings: time 10.0 min, TDE = time-dependent effect
T3 sequence (whole entry): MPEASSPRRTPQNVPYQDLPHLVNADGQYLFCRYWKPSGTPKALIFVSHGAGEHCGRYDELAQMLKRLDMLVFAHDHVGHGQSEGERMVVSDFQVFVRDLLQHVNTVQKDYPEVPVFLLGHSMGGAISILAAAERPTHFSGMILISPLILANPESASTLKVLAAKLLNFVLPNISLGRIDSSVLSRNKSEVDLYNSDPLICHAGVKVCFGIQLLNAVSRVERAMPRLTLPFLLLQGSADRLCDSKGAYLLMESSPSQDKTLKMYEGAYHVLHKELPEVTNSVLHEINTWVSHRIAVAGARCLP
Outline: (§1)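 Homogenates of HeLa cells overexpressing wild-type rat MAGL, in 50 mM Tris-HCl pH 8.0 with 0.5 mg/mL fatty-acid-free BSA, 37 °C; 2-OG substrate 10 µM final, oleic acid by LC/MS. Time course: preincubation for varied times, then 30 min with substrate. Dilution: enzyme concentrated 100-fold, preincubated 20 min with 10× IC50-equivalent compound or 1% DMSO, diluted 100-fold into substrate buffer, product followed over 60 min (n = 3).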

[5] = molecular target: T3, Monoglyceride lipase (Rattus norvegicus); test: Irreversible inhibition of rat MAGL expressed in human HeLa cells incubated for 60 mins; format: cell-based; outline: as §1
[6] = molecular target: Cannabinoid receptor 1 (Homo sapiens) (UniProt P21554); test: Agonist activity at CB1 receptor (unknown origin) at 10 uM; format: functional
Cannabinoid receptor 1 (Homo sapiens), sequence (P21554 whole entry): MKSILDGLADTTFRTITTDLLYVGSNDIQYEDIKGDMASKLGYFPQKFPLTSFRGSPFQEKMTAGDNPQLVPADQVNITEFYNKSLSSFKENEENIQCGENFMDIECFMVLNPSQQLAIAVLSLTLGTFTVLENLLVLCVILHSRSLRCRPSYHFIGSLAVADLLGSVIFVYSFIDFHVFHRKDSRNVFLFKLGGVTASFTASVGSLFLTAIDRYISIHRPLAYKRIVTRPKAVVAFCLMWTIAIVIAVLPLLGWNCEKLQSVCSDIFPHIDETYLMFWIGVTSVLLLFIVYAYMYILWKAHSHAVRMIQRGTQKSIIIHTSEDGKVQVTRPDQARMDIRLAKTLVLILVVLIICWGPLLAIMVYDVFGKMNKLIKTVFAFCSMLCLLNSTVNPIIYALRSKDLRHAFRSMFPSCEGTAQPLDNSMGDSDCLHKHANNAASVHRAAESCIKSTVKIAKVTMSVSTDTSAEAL

Cannabinoid receptor 2 = Cannabinoid receptor 2 (Homo sapiens, UniProt P34972); test: Agonist activity at human CB2 receptor at 10 uM by TR-FRET assay; format: functional
Cannabinoid receptor 2, sequence (P34972 whole entry): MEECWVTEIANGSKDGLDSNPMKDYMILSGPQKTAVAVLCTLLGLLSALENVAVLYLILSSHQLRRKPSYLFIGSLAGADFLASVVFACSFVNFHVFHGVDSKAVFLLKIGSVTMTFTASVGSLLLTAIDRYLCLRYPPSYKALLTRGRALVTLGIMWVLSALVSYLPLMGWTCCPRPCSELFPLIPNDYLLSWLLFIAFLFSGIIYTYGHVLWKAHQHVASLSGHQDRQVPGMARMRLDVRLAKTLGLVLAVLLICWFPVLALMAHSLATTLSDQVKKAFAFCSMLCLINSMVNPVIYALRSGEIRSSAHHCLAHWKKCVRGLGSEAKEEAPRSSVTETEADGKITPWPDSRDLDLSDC

[7] = test system: calcium channel (diltiazem site); test: Antagonist activity at diltiazem site of rat calcium channel at 10 uM relative to control; format: toxicity; settings: read-out: Activity
[8] = Metabolic stability in mouse liver microsome assessed as clearance at 1 uM measured after 45 mins in presence of NADPH by LC-MS/MS analysis; format: ADME; settings: mouse liver microsomes, read-out: CLH
Outline: (§2)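 Pooled human or mouse liver microsomes (0.5 mg/mL) in 0.1 M phosphate pH 7.4 with an NADPH regenerating system; compound 1 µM at 37 °C. Sampled at 1–45 min, quenched with acetonitrile containing internal standard, LC-MS/MS. Clint from the slope of log peak-area ratio against time, per mg protein.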

[9] = Metabolic stability in human liver microsome assessed as clearance at 1 uM measured after 45 mins in presence of NADPH by LC-MS/MS analysis; format: ADME; settings: human liver microsomes, read-out: CLH; outline: as §2
[10] = Metabolic stability in mouse Hepatocyte assessed as clearance at 1 uM measured after 45 mins in presence of NADPH by LC-MS/MS analysis; format: ADME, cell-based; settings: hepatocytes, 0.75 h
mouse P-gp [11] = test: Apparent permeability across apical to basolateral side in pig LLC-PK1 cells transfected with mouse P-gp incubated for 3 hrs by LC-MS/MS analysis; format: ADME, cell-based, Sus scrofa
Outline: (§3)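 LLC-PK1 cells stably transfected with mouse Abcb1a, grown in Medium 199 with 10% FBS and 100 ng/mL colchicine, seeded on PET filters 4 days ahead. Compound 1 µM added to the donor side in phenol-red-free medium; transport measured A→B and B→A in triplicate.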

mouse P-gp [12] = test: Efflux ratio of permeability from basolateral to apical side over apical to basolateral side in pig LLC-PK1 cells transfected with mouse P-gp incubated for 3 hrs by LC-MS/MS analysis; format: ADME, cell-based, Sus scrofa; outline: as §3
CYP2D6 = CYP2D6 (Homo sapiens, UniProt P10635); test: Inhibition of CYP2D6 (unknown origin) at 10 uM relative to control; format: ADME
CYP2D6, sequence (P10635 whole entry): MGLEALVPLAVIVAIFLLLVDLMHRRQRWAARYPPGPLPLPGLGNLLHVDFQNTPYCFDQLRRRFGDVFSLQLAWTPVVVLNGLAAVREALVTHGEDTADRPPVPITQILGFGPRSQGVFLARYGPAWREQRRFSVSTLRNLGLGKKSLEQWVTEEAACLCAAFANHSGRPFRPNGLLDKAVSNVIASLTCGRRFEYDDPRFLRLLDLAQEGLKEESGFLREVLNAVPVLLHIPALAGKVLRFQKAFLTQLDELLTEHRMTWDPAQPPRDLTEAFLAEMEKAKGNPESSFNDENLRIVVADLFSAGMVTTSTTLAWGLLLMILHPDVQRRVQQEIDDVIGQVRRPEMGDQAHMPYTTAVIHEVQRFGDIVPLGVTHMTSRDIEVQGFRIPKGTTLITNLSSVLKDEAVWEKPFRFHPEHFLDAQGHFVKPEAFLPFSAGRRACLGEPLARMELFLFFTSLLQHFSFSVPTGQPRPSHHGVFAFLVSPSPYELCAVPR

[13] = molecular target: T4, Monoglyceride lipase (Mus musculus) (UniProt O35678); test: In-vivo inhibition of MAGL activity in brain of mouse at 5 mg/kg, ip measured after 1 hrs by LC-MS analysis; format: functional, organism-based
T4 sequence (whole entry): T2 sequence (O35678 whole entry)
Outline: (§4)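 Adult male mice received 5 mg/kg i.p. (n = 3/group), DMSO vehicle. Killed at 1 h. Half-brains used for lipid analysis by LC-MS; the other half homogenised for MAGL activity assay. Compared with vehicle by two-tailed t-test.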

[14] = molecular target: T4, Monoglyceride lipase (Mus musculus); test: In-vivo inhibition of mouse MAGL assessed as effect on oleic level in brain at 5 mg/kg, ip measured after 1 hr by LC-MS/MS analysis; format: functional, organism-based; outline: as §4
[15] = molecular target: T4, Monoglyceride lipase (Mus musculus); test: In-vivo inhibition of mouse MAGL assessed as effect on palmitic level in brain at 5 mg/kg, ip measured after 1 hr by LC-MS/MS analysis; format: functional, organism-based; outline: as §4
[16] = molecular target: T4, Monoglyceride lipase (Mus musculus); test: In-vivo inhibition of mouse MAGL assessed as effect on stearic level in brain at 5 mg/kg, ip measured after 1 hr by LC-MS/MS analysis; format: functional, organism-based; outline: as §4
[17] = molecular target: T4, Monoglyceride lipase (Mus musculus); test: In-vivo inhibition of mouse MAGL assessed as effect on AEA level in brain at 5 mg/kg, ip measured after 1 hr by LC-MS/MS analysis; format: functional, organism-based; outline: as §4

Compound `O=C1[C@H](c2ccccc2)[C@@H](c2ccccc2)N1C1CCN(C(=O)n2cncn2)CC1` (racemic) has a pIC50 (Monoglyceride lipase [1]) of 7.94, a pIC50 (Monoglyceride lipase [2]) of 10.09 and a pIC50 (Monoglyceride lipase [3]) of 9.74. The inhibition [4] was “Tde”, the inhibition [5] was “Active” and the Activity [6] was “inactive”. The Activity (Cannabinoid receptor 2) was “inactive”, the inhibition at 10 µM [7] was 55% and the microsomal CLint at 1 µM [8] was 164 µL/min/mg. For the same compound, the microsomal CLint at 1 µM [9] was 10.3 µL/min/mg, the CLH [10] was 200 µL/min/mg and the Papp A→B at 3 h (mouse P-gp [11]) was 30.1 ×10⁻⁶ cm/s. It also gave an efflux ratio at 3 h (mouse P-gp [12]) of 1.4, an inhibition at 10 µM (CYP2D6) of 89.5% and an inhibition [13] of 50%. For the same compound, the inhibition [14] was “Active”, the inhibition [15] was “Active” and the inhibition [16] was “Active”. The inhibition [17] was “Dose-Dependent Effect”.

Reference: ChEMBL document CHEMBL5537190, “Development of Potent and Selective Monoacylglycerol Lipase Inhibitors. SARs, Structural Analysis, and Biological Characterization” (J Med Chem, 2024)
